Experimental data: publication PMC3899497 (Clinical Pharmacokinetics, 2013)
Read-outs that look alike come from different tables or passages of the source. Values belong to the molecule of their own block, whether it stands above or below them.

Experiments:
[1] = format: in vivo, human; details: for Plasma concentration at 6 h after clopidogrel administration: most subjects, LLOQ 0.25 ng/mL; for AUC(0-inf) / AUC(0-t) / Vd/F / half-life: human, po
[2] = cited from earlier work
[3] = cited from earlier work; remark: listed apart in the source
[4] = tested on: ADP-induced platelet aggregation; assay: ADP-induced whole-blood platelet aggregation, Multiplate impedance aggregometer; format: in vivo, human
Method in brief: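 Caucasian patients from central Poland undergoing coronary or peripheral interventions received the test drug orally, fasting, 75 mg daily for 7 days beforehand. Blood was drawn 2–3 h post-dose into hirudin tubes, diluted 1:1 with 0.9 % NaCl, and stirred 3 min at 37 °C. ADP was added at 6.4 μmol/L, and impedance was recorded for 6 min. Aggregation was expressed as AUC (AU·min).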

[5] = patients, oral clopidogrel 75 mg for 7 days, plasma
[6] = patients, oral clopidogrel 75 mg, plasma
[7] = patients, single oral clopidogrel 300 mg loading dose, plasma
[8] = patients, single oral clopidogrel 300 mg, plasma
[9] = clopidogrel 75 mg, diabetes mellitus no (n = 19)
[10] = clopidogrel 75 mg, diabetes mellitus yes (n = 11)
[11] = clopidogrel 75 mg, proton-pump inhibitors no (n = 15)
[12] = clopidogrel 75 mg, proton-pump inhibitors yes (n = 13)
[13] = clopidogrel 75 mg, single subject
[14] = healthy volunteers, clopidogrel 75 mg, ref 10
[15] = clopidogrel 75 mg maintenance dose, 6.4 μmol/L ADP

SMILES: O=C(O)[C@H](c1ccccc1Cl)N1CCc2sccc2C1 [CLPM]
C max in plasma relative to that of the parent drug ([1]; patients, clopidogrel 75 and 300 mg): thousand-fold greater
C max (mean ± SD) [1, 5]: 2,516 ± 1,754 ng/mL
AUCt (mean ± SD) [1, 6]: 11,077 ± 7,768 ng·h/mL
AUC∞ (mean ± SD) [1, 6]: 12,383 ± 8,552 ng·h/mL
t max (mean ± SD) [1, 6]: 1.37 ± 0.74 h
C max (mean ± SD) [1, 7]: 8,464 ± 3,772 ng/mL
AUCt (mean ± SD) [1, 8]: 32,979 ± 12,321 ng·h/mL
AUC∞ (mean ± SD) [1, 8]: 37,249 ± 13,861 ng·h/mL
t max (mean ± SD) [1, 8]: 1.61 ± 1.21 h

SMILES: COC(=O)[C@H](c1ccccc1Cl)N1CCC(S)/C(=C\C(=O)O)C1 (some centres unmarked) [CTM]
C max ([2]; healthy control subjects, clopidogrel 600 mg): 14.5 ng/mL
Concentrations in plasma ([2]; method not distinguishing H3 and H4 isomers): > 20 ng/mL
C max ([2]; patients with a history of stent thrombosis, clopidogrel 600 mg): 3.2 ng/mL

SMILES: COC(=O)[C@H](c1ccccc1Cl)N1CCc2sccc2C1 [Clopidogrel, (+)-S clopidogrel bisulfate, reference compound]
AUC(0-inf) ([1]; plasma, 75 mg): 6.29 ± 4.11 ng·h/mL
AUC(0-t) ([1]; plasma, 75 mg): 5.07 ± 3.8 ng·h/mL
Vd/F ([1]; plasma, 75 mg): 39200 ± 33500 L
half-life ([1]; plasma, 75 mg): 1.71 ± 1.28 h
AUC(0-inf) ([1]; plasma, 300 mg): 21.8 ± 13.3 ng·h/mL
AUC(0-t) ([1]; plasma, 300 mg): 20.8 ± 13.3 ng·h/mL
Vd/F ([1]; plasma, 300 mg): 45500 ± 19200 L
half-life ([1]; plasma, 300 mg): 1.99 ± 0.44 h
CL/F (mean ± SD) ([1]; patients, oral clopidogrel 75 mg): 18.96 ± 15.89 ×10^3 L/h
C max (mean ± SD) [1, 5]: 2.04 ± 2.0 ng/mL
CL/F (mean ± SD) ([1]; patients, single oral clopidogrel 300 mg): 16.98 ± 10.41 ×10^3 L/h
C max (mean ± SD) [1, 7]: 4.51 ± 3.42 ng/mL
t max (mean ± SD) [1, 8]: 1.17 ± 0.76 h
C max ([2]; Argentinean subjects, clopidogrel 75 mg): 0.9 ng/mL
C max ([2]; Egyptian healthy volunteers, clopidogrel 75 mg): 4.4 ng/mL
C max ([2]; US healthy volunteers, fasted state, clopidogrel 75 mg): 1.5 ng/mL
C max ([2]; US healthy volunteers, fed state, clopidogrel 75 mg): 2.5 ng/mL
Fraction of the absorbed drug transformed by carboxyl esterases into CLPM [3]: Up to 85%
Platelet aggregation, mean ± SD [4, 15]: 166 ± 146 AU·min
Platelet aggregation, median [4, 15]: 141 AU·min
Number of patients characterized as non-responders (AUC >468 AU·min) ([4]; clopidogrel 75 mg, 38 patients): two
Number of patients with low platelet aggregation (AUC <100 AU·min) ([4]; clopidogrel 75 mg, 38 patients): 14 patients
Platelet aggregation (AUC), one patient with high H4 concentrations ([4]; clopidogrel 75 mg, single patient later excluded from the correlation): 637 AU·min
Platelet aggregation, one subject with low H4 concentrations [4, 13]: 747 AU·min

More lines, main results first:

Exposure to H4 relative to exposure to the H3 isomer ([1]; after clopidogrel 300 mg (n = 3)): two times greater
AUCt (mean ± SD) [1, 9]: 10.46 ± 9.78 ng·h/mL
C max (mean ± SD) [1, 9]: 6.61 ± 6.30 ng/mL
AUCt (mean ± SD) [1, 10]: 11.69 ± 9.63 ng·h/mL
C max (mean ± SD) [1, 10]: 8.04 ± 6.55 ng/mL
AUCt (mean ± SD) [1, 11]: 9.69 ± 9.81 ng·h/mL
C max (mean ± SD) [1, 11]: 5.92 ± 4.53 ng/mL
AUCt (mean ± SD) [1, 12]: 13.10 ± 9.82 ng·h/mL
C max (mean ± SD) [1, 12]: 9.04 ± 8.07 ng/mL
C max, one patient with high platelet aggregation (637 AU·min) ([1]; clopidogrel 75 mg, single patient): 23.3 ng/mL
C max, one subject with high platelet aggregation (747 AU·min) [1, 13]: 2.5 ng/mL
Plasma concentration at 6 h after clopidogrel administration [1]: below the limit of quantification
C max (mean ± SD) [1, 5]: 7.13 ± 6.32 ng/mL
AUCt (mean ± SD) [1, 6]: 11.30 ± 9.58 ng·h/mL
AUC∞ (mean ± SD) [1, 6]: 11.97 ± 9.75 ng·h/mL
t max (mean ± SD) [1, 6]: 1.04 ± 0.53 h
t ½ (mean ± SD) [1, 6]: 0.90 ± 0.86 h
C max (mean ± SD) [1, 7]: 17.92 ± 20.38 ng/mL
AUCt (mean ± SD) [1, 8]: 25.04 ± 27.41 ng·h/mL
AUC∞ (mean ± SD) [1, 8]: 25.69 ± 27.54 ng·h/mL
t max (mean ± SD) [1, 8]: 0.83 ± 0.29 h
t ½ (mean ± SD) [1, 8]: 0.84 ± 0.20 h
SMILES: COC(=O)[C@H](c1ccccc1Cl)N1CCC(S)/C(=C\C(=O)O)C1 (some centres unmarked) [H4]
C max [2, 14]: 16.4 ng/mL
C max ([2]; healthy volunteers, clopidogrel 75 mg, ref 32): 11 ng/mL

AUCt (mean ± SD) [1, 9]: 6.71 ± 4.47 ng·h/mL
C max (mean ± SD) [1, 9]: 4.90 ± 4.02 ng/mL
AUCt (mean ± SD) [1, 10]: 7.88 ± 9.33 ng·h/mL
C max (mean ± SD) [1, 10]: 5.96 ± 7.69 ng/mL
AUCt (mean ± SD) [1, 11]: 7.03 ± 5.52 ng·h/mL
C max (mean ± SD) [1, 11]: 5.00 ± 4.93 ng/mL
AUCt (mean ± SD) [1, 12]: 7.76 ± 8.16 ng·h/mL
C max (mean ± SD) [1, 12]: 5.94 ± 6.63 ng/mL
Plasma concentration at 6 h after clopidogrel administration [1]: below the limit of quantification
C max (mean ± SD) [1, 5]: 5.29 ± 5.54 ng/mL
AUCt (mean ± SD) [1, 6]: 7.37 ± 6.71 ng·h/mL
AUC∞ (mean ± SD) [1, 6]: 7.96 ± 6.85 ng·h/mL
t max (mean ± SD) [1, 6]: 1.08 ± 0.62 h
t ½ (mean ± SD) [1, 6]: 0.78 ± 0.78 h
C max (mean ± SD) [1, 7]: 8.47 ± 1.69 ng/mL
AUCt (mean ± SD) [1, 8]: 11.24 ± 8.31 ng·h/mL
AUC∞ (mean ± SD) [1, 8]: 11.70 ± 8.33 ng·h/mL
t max (mean ± SD) [1, 8]: 0.83 ± 0.29 h
t ½ (mean ± SD) [1, 8]: 0.72 ± 0.18 h
SMILES: COC(=O)[C@H](c1ccccc1Cl)N1CC[C@H](S)/C(=C\C(=O)O)C1 [H3]
C max [2, 14]: 17.8 ng/mL
